Results reported in ChEMBL document CHEMBL4689842, “EUbOPEN Chemogenomics Library wave 1” (2021).

Tested on: U2OS
Assay: Multiplex assay against U2OS
Assay type: toxicity, cell-based
Conditions: human
In short: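 Imaging took place on a CQ1 microscope at 37°C and 5% CO2 once compound had been added to live cells stained at seeding with Hoechst33342, BioTracker Green Microtubule Cytoskeleton Dye, MitoTracker Red and Annexin V Alexa Fluor 680. CellPathfinder machine-learning gating classed cells as Hoechst high-intensity objects or normal cells, classed normal cells as having healthy, pyknosed or fragmented nuclei, and classed pyknosed cells as mitotic or apoptotic. Tubulin, mitochondrial-mass and membrane-permeability phenotypes are per cents of the healthy-nucleus cells.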

[1] = 12 h, 1 µM, compound concentration 1 uM, replicate 1
[2] = 12 h, 1 µM, compound concentration 1 uM, replicate 2
[3] = 12 h, 10 µM, compound concentration 10 uM, replicate 1
[4] = 12 h, 10 µM, compound concentration 10 uM, replicate 2
[5] = 24 h, 1 µM, compound concentration 1 uM, replicate 1
[6] = 24 h, 1 µM, compound concentration 1 uM, replicate 2
[7] = 24 h, 10 µM, compound concentration 10 uM, replicate 1
[8] = 24 h, 10 µM, compound concentration 10 uM, replicate 2
[9] = 48 h, 1 µM, compound concentration 1 uM, replicate 1
[10] = 48 h, 1 µM, compound concentration 1 uM, replicate 2
[11] = 48 h, 10 µM, compound concentration 10 uM, replicate 1
[12] = 48 h, 10 µM, compound concentration 10 uM, replicate 2

## CNC(=O)Nc1ccc(-c2nc(N3CC4CCC(C3)O4)c3cnn(C4CCC5(CC4)OCCO5)c3n2)cc1
[1]
  Population Apoptotic (%): 22%
  Population Fragmented Nuclei (%): 24%
  Population Healthy Nuclei (%): 59%
  Population Hoechst High Intensity Objects (%): 13%
  Population Membrane Permeable-Phenotype (%): 5%
  Population Mitochondria Different-Phenotype (%): 11%
  Population Mitotic Cells (%): 77%
  Population Normal (%): 86%
  Population Pyknosed Nuclei (%): 15%
  Population Tubulin-Different-Phenotype (%): 26%
  Total Cell Count: 90
[2]
  Population Apoptotic (%): 0%
  Population Fragmented Nuclei (%): 28%
  Population Healthy Nuclei (%): 55%
  Population Hoechst High Intensity Objects (%): 10%
  Population Mitochondria Different-Phenotype (%): 13%
  Population Mitotic Cells (%): 100%
  Population Normal (%): 89%
  Population Pyknosed Nuclei (%): 16%
  Population Tubulin-Different-Phenotype (%): 18%
  Total Cell Count: 54
[3]
  Population Apoptotic (%): 40%
  Population Fragmented Nuclei (%): 26%
  Population Healthy Nuclei (%): 31%
  Population Hoechst High Intensity Objects (%): 13%
  Population Membrane Permeable-Phenotype (%): 11%
  Population Mitochondria Different-Phenotype (%): 88%
  Population Mitotic Cells (%): 59%
  Population Normal (%): 87%
  Population Pyknosed Nuclei (%): 42%
  Population Tubulin-Different-Phenotype (%): 96%
  Total Cell Count: 66
[4]
  Population Apoptotic (%): 25%
  Population Fragmented Nuclei (%): 13%
  Population Healthy Nuclei (%): 54%
  Population Hoechst High Intensity Objects (%): 6%
  Population Membrane Permeable-Phenotype (%): 36%
  Population Mitochondria Different-Phenotype (%): 75%
  Population Mitotic Cells (%): 75%
  Population Normal (%): 93%
  Population Pyknosed Nuclei (%): 32%
  Total Cell Count: 107
[5]
  Population Apoptotic (%): 30%
  Population Fragmented Nuclei (%): 28%
  Population Healthy Nuclei (%): 52%
  Population Hoechst High Intensity Objects (%): 19%
  Population Membrane Permeable-Phenotype (%): 0%
  Population Mitochondria Different-Phenotype (%): 14%
  Population Mitotic Cells (%): 70%
  Population Normal (%): 80%
  Population Pyknosed Nuclei (%): 18%
  Population Tubulin-Different-Phenotype (%): 14%
  Total Cell Count: 98
[6]
  Population Apoptotic (%): 25%
  Population Fragmented Nuclei (%): 19%
  Population Healthy Nuclei (%): 64%
  Population Hoechst High Intensity Objects (%): 18%
  Population Membrane Permeable-Phenotype (%): 8%
  Population Mitochondria Different-Phenotype (%): 6%
  Population Mitotic Cells (%): 75%
  Population Normal (%): 81%
  Population Pyknosed Nuclei (%): 16%
  Population Tubulin-Different-Phenotype (%): 23%
  Total Cell Count: 55
[7]
  Population Apoptotic (%): 51%
  Population Fragmented Nuclei (%): 25%
  Population Healthy Nuclei (%): 35%
  Population Hoechst High Intensity Objects (%): 10%
  Population Membrane Permeable-Phenotype (%): 10%
  Population Mitochondria Different-Phenotype (%): 89%
  Population Mitotic Cells (%): 48%
  Population Normal (%): 90%
  Population Pyknosed Nuclei (%): 38%
  Population Tubulin-Different-Phenotype (%): 93%
  Total Cell Count: 66
[8]
  Population Apoptotic (%): 41%
  Population Fragmented Nuclei (%): 8%
  Population Healthy Nuclei (%): 42%
  Population Hoechst High Intensity Objects (%): 6%
  Population Membrane Permeable-Phenotype (%): 44%
  Population Mitochondria Different-Phenotype (%): 84%
  Population Mitotic Cells (%): 58%
  Population Normal (%): 93%
  Population Pyknosed Nuclei (%): 49%
  Population Tubulin-Different-Phenotype (%): 96%
  Total Cell Count: 90
[9]
  Population Apoptotic (%): 50%
  Population Fragmented Nuclei (%): 39%
  Population Healthy Nuclei (%): 49%
  Population Hoechst High Intensity Objects (%): 18%
  Population Membrane Permeable-Phenotype (%): 3%
  Population Mitochondria Different-Phenotype (%): 7%
  Population Mitotic Cells (%): 50%
  Population Normal (%): 81%
  Population Pyknosed Nuclei (%): 11%
  Population Tubulin-Different-Phenotype (%): 19%
  Total Cell Count: 93
[10]
  Population Apoptotic (%): 36%
  Population Fragmented Nuclei (%): 14%
  Population Healthy Nuclei (%): 55%
  Population Hoechst High Intensity Objects (%): 14%
  Population Membrane Permeable-Phenotype (%): 5%
  Population Mitochondria Different-Phenotype (%): 14%
  Population Mitotic Cells (%): 63%
  Population Normal (%): 85%
  Population Pyknosed Nuclei (%): 30%
  Population Tubulin-Different-Phenotype (%): 37%
  Total Cell Count: 56
[11]
  Population Apoptotic (%): 64%
  Population Fragmented Nuclei (%): 29%
  Population Healthy Nuclei (%): 23%
  Population Hoechst High Intensity Objects (%): 12%
  Population Membrane Permeable-Phenotype (%): 26%
  Population Mitochondria Different-Phenotype (%): 94%
  Population Mitotic Cells (%): 35%
  Population Normal (%): 87%
  Population Pyknosed Nuclei (%): 47%
  Population Tubulin-Different-Phenotype (%): 94%
  Total Cell Count: 65
[12]
  Population Apoptotic (%): 43%
  Population Fragmented Nuclei (%): 11%
  Population Healthy Nuclei (%): 29%
  Population Hoechst High Intensity Objects (%): 16%
  Population Membrane Permeable-Phenotype (%): 40%
  Population Mitochondria Different-Phenotype (%): 80%
  Population Mitotic Cells (%): 56%
  Population Normal (%): 83%
  Population Pyknosed Nuclei (%): 58%
  Population Tubulin-Different-Phenotype (%): 93%
  Total Cell Count: 74
